Source: ChEMBL document CHEMBL4041463, “Pyrazolo[1,5-a]pyridine-3-carboxamide hybrids: Design, synthesis and evaluation of anti-tubercular activity” (Eur J Med Chem, 2017)
Converted amounts (≈) assume the structure as drawn.

Columns and labels:
Assay type in all cases: functional
[1] = tested on: Mycobacterium tuberculosis; assay: Antitubercular activity against Mycobacterium tuberculosis H37Ra harboring pTYOK in UAIRa broth culture assessed as concentration required to reduce relative luminescence unit to <10% measured after 4 days by autoluminescence assay; conditions: 96 h
[2] = tested on: Mycobacterium tuberculosis; assay: Antitubercular activity against isoniazid resistant Mycobacterium tuberculosis H37Rv harboring KAtG Y155 deletion mutant after 5 days
Method in brief: (§1)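 Ten-point two-fold DMSO dilutions in 7H9-Tw-OADC, final DMSO 2%, top concentration 200 µM. Incubated 5 days; growth read as OD590. Controls: medium/DMSO background, 100 µM rifampicin, DMSO-only, plus rifampicin dose-response. Gompertz fit of % growth; MIC taken as onset of zero growth. Plate acceptance: OD590 >0.2 in maximum-growth wells and rifampicin MIC within 3-fold of expected.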

[3] = tested on: Mycobacterium tuberculosis; assay: Antitubercular activity against isoniazid resistant Mycobacterium tuberculosis ATCC 35822 after 5 days; conditions: ATCC 35822, 120 h; method in brief: as §1
[4] = tested on: Mycobacterium tuberculosis; assay: Antitubercular activity against rifampicin resistant Mycobacterium tuberculosis H37Rv harboring rpoB S522L mutant after 5 days; method in brief: as §1
[5] = tested on: Mycobacterium tuberculosis; assay: Antitubercular activity against rifampicin resistant Mycobacterium tuberculosis ATCC 35828 after 5 days; conditions: ATCC 35828, 120 h; method in brief: as §1
[6] = tested on: Mycobacterium tuberculosis; assay: Antitubercular activity against fluoroquinolone resistant Mycobacterium tuberculosis H37Rv harboring gyrB D94N mutant after 5 days; method in brief: as §1

Structure (SMILES) | MIC [1] [µg/mL] | MIC [2] [µg/mL] | MIC [3] [µg/mL] | MIC [4] [µg/mL] | MIC [5] [µg/mL] | MIC [6] [µg/mL]
NNC(=O)c1ccncc1 [ISONIAZID] | 0.41 (≈ 2.99 µM) | >27 | > 27 | 0.056 (≈ 0.408 µM) | 0.11 (≈ 0.802 µM) | 0.088 (≈ 0.642 µM)
Cc1ccn2nc(C)c(C(=O)NCc3ccc(OC(F)(F)F)cc3)c2c1 | 3 (≈ 8.26 µM) | – | – | – | – | –
CO[C@H]1/C=C/O[C@@]2(C)Oc3c(C)c(O)c4c(O)c(c(/C=N/N5CCN(C)CC5)c(O)c4c3C2=O)NC(=O)/C(C)=C\C=C\[C@H](C)[C@H](O)[C@@H](C)[C@@H](O)[C@@H](C)[C@H](OC(C)=O)[C@@H]1C [RIFAMPIN] | 0.03 (≈ 0.0365 µM) | 0.016 (≈ 0.0194 µM) | 0.007 (≈ 0.00851 µM) | 0.42 (≈ 0.51 µM) | > 41 | 0.017 (≈ 0.0207 µM)
Cc1ccn2nc(C)c(C(=O)NCc3ccc(N4CCC(Oc5ccc(OC(F)(F)F)cc5)CC4)cc3)c2c1 | 0.03 (≈ 0.0557 µM) | – | – | – | – | –
CCc1nn2ccc(Cl)cc2c1C(=O)NCC1CCN(CC23CC4CC(CC(C4)C2)C3)CC1 | 3 (≈ 6.4 µM) | – | – | – | – | –
CCc1nn2ccc(Cl)cc2c1C(=O)NCc1ccc(-c2ccc(OC(F)(F)F)cc2)nc1 | 0.1 (≈ 0.211 µM) | – | – | – | – | –
CCc1nn2ccc(Cl)cc2c1C(=O)NC[C@H]1CN(c2ccc(N3CCOCC3)c(F)c2)C(=O)O1 | > 10 | – | – | – | – | –
C[C@H]1COc2c(N3CCN(C)CC3)c(F)cc3c(=O)c(C(=O)O)cn1c23.C[C@H]1COc2c(N3CCN(C)CC3)c(F)cc3c(=O)c(C(=O)O)cn1c23.O [LEVOFLOXACIN] | – | 0.44 | 0.59 | 0.37 | 0.63 | 10
CCc1nn2ccc(Cl)cc2c1C(=O)NC/C=C(\C)CCC=C(C)C | 0.3 (≈ 0.834 µM) | – | – | – | – | –
